# Screening results: PubChem BioAssay, Johns Hopkins Ion Channel Center
# TRPC6 inh = blocks the mouse TRPC6 cation channel. 310,000 compounds, 1.1% hits. Q61143. B-score at 10 µM. HEK293-TRPC6, membrane potential dye, ACh-evoked depolarization; hits give low values;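 active = B-score under library mean minus 3 SD, initial fluorescence not abnormally high, positive integrated signal ratio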;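 also: B-score derived from integrated fluorescence ratio over the kinetic read; more negative B-score means stronger inhibition of depolarization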
# TRPC4 act = TRPC4 (mouse) channel activation | Q9QUQ5 | AID 2237 | HEK293 TRPC4beta/mu-opioid, Fluo4 calcium fluorescence; hits give high values | 310,000 compounds, 0.49% hits | B-score at 10 µM;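 active = B-score above 5 SD of library B-scores, and initial fluorescence ratio not above library mean plus 5 SD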;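 also: positive B-score marks a calcium rise read as TRPC4 activation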
# Target sequence (Q9QUQ5 whole entry, looked up): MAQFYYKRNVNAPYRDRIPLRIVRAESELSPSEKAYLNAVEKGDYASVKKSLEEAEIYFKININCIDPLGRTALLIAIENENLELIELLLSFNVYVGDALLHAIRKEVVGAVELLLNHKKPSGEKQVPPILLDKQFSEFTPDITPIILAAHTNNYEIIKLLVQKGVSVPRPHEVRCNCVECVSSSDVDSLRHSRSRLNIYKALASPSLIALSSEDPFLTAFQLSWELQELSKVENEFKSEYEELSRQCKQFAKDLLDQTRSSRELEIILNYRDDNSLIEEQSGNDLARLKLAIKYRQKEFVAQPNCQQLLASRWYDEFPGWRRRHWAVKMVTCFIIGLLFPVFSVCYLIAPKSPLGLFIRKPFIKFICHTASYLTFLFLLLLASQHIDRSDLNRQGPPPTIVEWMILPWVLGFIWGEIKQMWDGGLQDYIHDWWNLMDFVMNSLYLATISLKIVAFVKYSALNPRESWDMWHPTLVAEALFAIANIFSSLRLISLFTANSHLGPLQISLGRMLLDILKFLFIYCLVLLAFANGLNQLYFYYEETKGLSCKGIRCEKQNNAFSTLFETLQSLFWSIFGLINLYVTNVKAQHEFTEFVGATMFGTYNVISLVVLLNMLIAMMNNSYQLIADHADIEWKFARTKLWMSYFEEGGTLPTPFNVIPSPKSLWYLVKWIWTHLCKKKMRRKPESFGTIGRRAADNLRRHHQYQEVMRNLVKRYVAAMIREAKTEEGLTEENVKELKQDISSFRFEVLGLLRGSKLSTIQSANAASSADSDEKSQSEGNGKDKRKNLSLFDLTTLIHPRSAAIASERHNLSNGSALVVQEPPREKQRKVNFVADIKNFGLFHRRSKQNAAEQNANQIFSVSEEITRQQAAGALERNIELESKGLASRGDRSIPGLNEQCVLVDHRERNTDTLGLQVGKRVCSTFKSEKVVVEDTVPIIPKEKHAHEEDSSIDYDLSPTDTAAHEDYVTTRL
#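 Assay system: HEK293 stable line with TRPC4beta plus mu-opioid receptor; schedule: 45 min room-temperature Fluo4 loading, 110 s read; technique: kinetic Fluo4 calcium fluorescence; evaluation: integrated baseline-normalised fluorescence ratio, converted to per-well B score; controls: buffer (low) and maximal DAMGO (high)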
# TRPC4 inh = blocks the mouse TRPC4 cation channel; B-score at 10 µM; 300,000 compounds, 0.39% hits; AID 2247; HEK293 TRPC4beta/mu-opioid, DAMGO-evoked Fluo4 calcium flux; hits give low values;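 active = B-score over 3 SD under the library average, no early fluorescence shift, positive overall ratio signal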
#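 Assay system: HEK293 cells with stable TRPC4beta plus mu-opioid receptor expression. Dosing: single dose. Measured by: Fluo4 Ca2+ flux fluorescence. Also added: DAMGO in two steps, submaximal then maximal. Read-out: B score from integrated Fluo4 fluorescence ratio.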
# TRPC6 act = activates the mouse TRPC6 cation channel; HEK293-TRPC6 membrane potential dye fluorescence; hits give high values; B-score at 10 µM; 310,000 compounds, 0.13% hits;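 active = B-score of the integrated fluorescence ratio above library mean plus 3 SD, and starting fluorescence ratio within library mean plus 5 SD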;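 also: higher score means more depolarization so channel activation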
# TRPC4 PAM = TRPC4 (mouse) allosteric potentiation | HEK293 TRPC4beta/mu-opioid, DAMGO EC20, Fluo-4 Ca2+ flux; hits give high values | B-score at 10 µM | 310,000 compounds, 0.42% hits;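 active = B-score of calcium response area above 5 SD of library B-scores, with initial fluorescence ratio within 5 SD of library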;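 also: B-score of integrated fluorescence ratio over time as area under calcium response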
# * = called active by the depositor; i = inactive; x = no result shown. An excerpt weighted towards active compounds, which were near 2.3% of everything screened.
SMILES,TRPC6 inh,TRPC4 act,TRPC4 inh,TRPC6 act,TRPC4 PAM
CCCn1c(Cc2ccccc2)n[nH]c1=S,i,i,i,i,i
O=C(COC(=O)c1cccs1)NCC1CCCCC1,i,i,i,i,i
COC(=O)c1ccc(CSc2nc3ccccc3c(=O)n2C)o1,i,i,i,i,i
CCOC(=O)c1cnc(-n2nc(C)cc2C)nc1NC1CCCCC1,i,i,i,i,18*
CCCC(=O)N/C(N)=N/c1nc(C)c2ccccc2n1,i,i,i,i,19*
CCCCN=C(Nc1ccc(Cl)cc1)c1cccnc1,i,i,-6*,i,i
CCCCCN1C2=NCCN2c2ccccc21,i,i,-6*,i,i
Cc1[nH]c2ccc(C(=O)OCCN(C)C)cc2c1C,i,i,i,i,i
Cc1cc(C)nc(NC2=NCC(=O)N2c2cc(Cl)cc(Cl)c2)n1,i,i,i,i,i
Cc1sc2ncnc(NCC(c3ccco3)N3CCCC3)c2c1C (stereo not drawn),i,163*,i,i,i
CCN(CCNC(=O)C1CCN(Cc2nc(-c3ccc(Cl)cc3)oc2C)CC1)c1ccccc1,-6.6*,i,i,i,i
COCCCNCCCOc1ccc(Cl)cc1C(C)(C)C,i,i,i,i,i
CC(C)COc1ccc(CN=C(N)N=C(N)N)cc1Cl,i,50*,i,i,i
Cc1csc2c(N3CCN(C(=O)Nc4ccc(Cl)c(Cl)c4)CC3)ncnc12,i,91*,i,i,i
O=C(O)CCCNS(=O)(=O)/C=C/c1ccccc1,i,i,i,i,i
CN1C(=O)[C@H](Cc2ccc([N+](=O)[O-])cc2)NC1=S,i,i,i,i,i
Cc1c(C)n(CCN(C)C)c2ncnc(NCc3ccccc3)c12,i,i,i,i,i
CCOC(=O)c1cnc2c(ccc3ccccc32)c1NCCO,i,i,i,i,i
CC(Oc1cccc(Cl)c1)C(=O)Nc1cc(S(=O)(=O)N2CCOCC2)ccc1N1CCCCC1 (stereo not drawn),i,i,i,i,i
Nc1ncc(Br)cc1S(=O)(=O)Nc1ccccc1F,i,i,i,i,i
CCN(CC)CCSc1nc(O)c(-c2ccccc2)c(=O)n1-c1ccccc1,i,i,i,i,i
Cc1ccc(C2=NN(S(=O)(=O)c3ccccc3)C(c3ccccc3O)C2)cc1 (stereo not drawn),i,i,i,i,13*
COc1ccc2c(c1)sc(N)[n+]2Cc1cc(C)cc2cccnc12,i,i,-5*,i,i
NCCCNC(=O)c1cc2ccccc2[nH]1,i,106*,i,i,i
COC(=O)c1sccc1NC(=O)CSc1ccccc1NC(=O)CNC(C)C,i,i,-6*,i,i
SMILES,TRPC6 inh,TRPC4 act,TRPC4 inh,TRPC6 act,TRPC4 PAM
O=C(C1=C(c2ccccc2)C(=O)c2ccccc2C1=O)c1ccccc1,i,i,i,i,i
CC(=O)Nc1ccc(NC(=O)C(C)OC(=O)CNC(=O)c2ccc(-c3ccccc3)cc2)cc1 (stereo not drawn),i,i,i,i,i
O=C(COc1ccc([N+](=O)[O-])cc1)Nc1cccc2nsnc12,i,i,i,i,i
CCN(CCCNC(=O)CCCOc1cc(=O)n(C)c2ccccc12)Cc1ccccc1,i,i,i,i,21*
CN(C)c1cc[n+](Cc2c(Cl)cccc2Cl)cc1,i,i,i,i,i
CCCCN(C)CCNC(=O)c1cc2cc3ccc(OC)cc3nc2o1,i,i,i,i,12*
CCOc1ccc(-n2cc(-c3ccccc3)c3c(N4CCOCC4)ncnc32)cc1,i,i,i,i,16*
CS(=O)(=O)N1CCN(c2ccccc2NC(=O)CSc2ccc(Cl)cc2)CC1,i,i,i,i,10*
Cc1cccc(C(=O)NCCN(C)C)c1,i,73*,i,i,i
O=C1/C(=C/c2ccc([N+](=O)[O-])cc2)C=C(c2ccccc2)N1c1ccc(O)cc1,-5.2*,i,i,i,i
O=C(CN(C(=O)c1csnn1)c1ccccc1F)NCc1ccccc1,i,i,i,i,i
Cc1ccc(C2(c3ccc(C)cc3)CC2C(=O)NCc2cccnc2)cc1 (stereo not drawn),i,i,i,i,i
Cc1cccc(C(C(N)=O)c2ncc(C(F)(F)F)cc2Cl)c1 (stereo not drawn),i,i,i,i,i
CCN1CCN(S(=O)(=O)c2ccc(Cl)c(C(=O)Nc3nnc(C)s3)c2)CC1,i,50*,i,i,i
CCC(C)NCCOCCOc1ccccc1-c1ccccc1 (stereo not drawn),i,i,-7*,i,i
CC(CCc1ccccc1)NC(=O)CCCn1ncn2c(cc3occc32)c1=O (stereo not drawn),i,i,i,i,i
O=C(Nc1cc([N+](=O)[O-])ccc1N1CCCC1)c1ccccc1,i,i,i,i,i
CCOC(=O)CCSc1nnc(-c2cccnc2)n1-c1ccccc1OC,i,i,-8*,i,i
O=S(=O)(c1ccc(Cl)cc1)N1CCN(C(=S)Nc2ccc(F)c(Cl)c2)CC1,i,i,i,i,i
CCC(C)C(NC(=O)OCc1ccccc1)C(=O)NCC(c1ccccc1)N(C)C (stereo not drawn),i,i,-5*,i,i
CN(C(=O)COC(=O)CCC(=O)c1ccc(Cl)cc1)c1c(N)n(Cc2ccccc2)c(=O)[nH]c1=O,i,i,i,i,i
CCOC(=O)C1(CCOc2ccccc2)CCN(Cc2cccc(OC)c2OC)CC1,i,74*,i,i,i
O=C(NC1CCCC1)c1sc(=S)n2c1[nH]c(=O)c1ccccc12,i,83*,i,i,i
Cc1ccccc1C(=O)NNC(=S)NC(=O)COc1ccccc1,i,177*,i,i,i
CCCn1c(N)c(C(=O)CSc2n[nH]c(-c3ccc(C)cc3)n2)c(=O)[nH]c1=O,i,i,i,i,123*
